Test results published in ChEMBL document CHEMBL4130623, “Discovery of Highly Potent Pinanamine-Based Inhibitors against Amantadine- and Oseltamivir-Resistant Influenza A Viruses” (J Med Chem, 2018).
Active and inactive are the calls of the source. No cut-off for these calls is given here.

Legend:
Type in all cases: functional, organism-based
[1] = system: Influenza A virus; experiment: Antiviral activity against Influenza A virus (A/Guangzhou/GIRD/07/2009 (H1N1)) infected in MDCK cells assessed as reduction in virus-induced cytopathic effect after 48 hrs by microscopic analysis
In short: (§1)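 MDCK monolayers (5×10^4 cells/well, grown 24 h) were rinsed twice, infected with 100 TCID50 virus for 2 h at 37 °C in 5% CO2, and the inoculum was removed. Two-fold serial compound dilutions in DMEM with 1.5 µg/mL trypsin were added and incubated 48 h at 34 °C. CPE percentage was scored by microscope and EC50 fitted by non-linear regression.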

[2] = system: Influenza A virus; experiment: Antiviral activity against Influenza A virus (A/WSN/33) by CCK-8 reagent based assay; conditions: A/WSN/1933(H1N1)
[3] = system: Influenza A virus; experiment: Antiviral activity against Influenza A virus (A/HK/68) by CCK-8 reagent based assay
[4] = system: Influenza A virus; experiment: Antiviral activity against Influenza A virus (A/Guangzhou/GIRD/07/2009 (H1N1)) infected in MDCK cells assessed as reduction in virus-induced cytopathic effect at less than cytotoxic MCC level after 48 hrs by microscopic analysis
[5] = system: Influenza A virus; experiment: Antiviral activity against Influenza A virus (A/HK/68(H3N2)) infected in MDCK cells assessed as reduction in virus-induced cytopathic effect after 48 hrs by microscopic analysis; in short: as §1
[6] = system: H3N2 subtype; experiment: Antiviral activity against Influenza A virus (A/Aichi/2/68 (H3N2)) infected in MDCK cells assessed as reduction in virus-induced cytopathic effect after 48 hrs by microscopic analysis; conditions: A/Aichi/2/1968(H3N2); in short: as §1
[7] = system: Influenza A virus; experiment: Antiviral activity against Influenza A virus (A/WSN/33 (H1N1)) infected in MDCK cells assessed as reduction in virus-induced cytopathic effect after 48 hrs by microscopic analysis; conditions: A/WSN/1933(H1N1); in short: as §1
[8] = system: Influenza A virus; experiment: Antiviral activity against Influenza A virus (A/PR/8/34 (H1N1)) infected in MDCK cells assessed as reduction in virus-induced cytopathic effect after 48 hrs by microscopic analysis; conditions: A/Puerto Rico/8/1934(H1N1); in short: as §1
[9] = system: Influenza A virus; experiment: Antiviral activity against Influenza A virus (A/duck/Guangdong/1/1996 (H7N3)) infected in MDCK cells assessed as reduction in virus-induced cytopathic effect after 48 hrs by microscopic analysis; in short: as §1
[10] = system: Influenza A virus; experiment: Antiviral activity against Influenza A virus (A/duck/HK/Y280/97 (H9N2)) infected in MDCK cells assessed as reduction in virus-induced cytopathic effect after 48 hrs by microscopic analysis; in short: as §1

SMILES	EC50 [1]	Activity [2]	Activity [3]	inhibition [4]	other results
C[C@@H]1C2CC(C[C@H]1NCc1cc(Br)cs1)C2(C)C (single isomer, unassigned)	5160 nM	Active	Active		
CSc1ccc(CN[C@@H]2CC3CC([C@H]2C)C3(C)C)s1 (single isomer, unassigned)		Active	Active	inactive	
C[C@@H]1C2CC(C[C@H]1NCc1cncnc1)C2(C)C (single isomer, unassigned)				inactive	
CCOc1ccsc1CN[C@@H]1CC2CC([C@H]1C)C2(C)C (single isomer, unassigned)		Active	Active	inactive	
C=Cc1ccsc1CN[C@@H]1CC2CC([C@H]1C)C2(C)C (single isomer, unassigned)	1820 nM	Active	Active		
C[C@@H]1C2CC(C[C@H]1NCc1cc(-c3ccccc3)cs1)C2(C)C (single isomer, unassigned)				inactive	
C[C@@H]1C2CC(C[C@H]1NCc1ccc(C(C)(C)C)s1)C2(C)C (single isomer, unassigned)				inactive	
CCOC(=O)C1=C[C@@H](OC(CC)CC)[C@H](NC(C)=O)[C@@H](N)C1 [OSELTAMIVIR]					EC50 [5]: 2300 nM; EC50 [6]: 990 nM; EC50 [7]: 400 nM; EC50 [8]: 130 nM; EC50 [9]: 2670 nM; EC50 [10]: > 10000 nM
C[C@@H]1C2CC(C[C@H]1NCc1sccc1Br)C2(C)C (single isomer, unassigned)		Active	Active	inactive	
Cc1ccsc1CN[C@@H]1C[C@H]2C[C@@H]([C@H]1C)C2(C)C		Active	Active	inactive	
CCc1ccc(CN[C@@H]2CC3CC([C@H]2C)C3(C)C)s1 (single isomer, unassigned)				inactive	
Cc1csc(CN[C@@H]2CC3CC([C@H]2C)C3(C)C)n1 (single isomer, unassigned)	75000 nM	Active	Active		
C[C@@H]1C2CC(C[C@H]1NCc1cnccn1)C2(C)C (single isomer, unassigned)				inactive	
C[C@@H]1C2CC(C[C@H]1NCc1cccs1)C2(C)C (single isomer, unassigned)	6420 nM	Active	Active		
C[C@@H]1C2CC(C[C@H]1NCc1ccc(Br)s1)C2(C)C (single isomer, unassigned)				inactive	
CCCCc1csc(CN[C@@H]2CC3CC([C@H]2C)C3(C)C)c1 (single isomer, unassigned)	460 nM				
C[C@@H]1C2CC(C[C@H]1NCc1cc(-c3ccsc3)cs1)C2(C)C (single isomer, unassigned)				inactive	
C[C@@H]1C2CC(C[C@H]1NCc1sccc1-c1ccccc1)C2(C)C (single isomer, unassigned)				inactive	
C[C@@H]1C2CC(C[C@H]1NCc1ccoc1)C2(C)C (single isomer, unassigned)	60500 nM				
CCCCc1ccsc1CN[C@@H]1CC2CC([C@H]1C)C2(C)C (single isomer, unassigned)	10300 nM	Active	Active		

SMILES	EC50 [1]	Activity [2]	Activity [3]	inhibition [4]	other results
CCc1ccsc1CN[C@@H]1CC2CC([C@H]1C)C2(C)C (single isomer, unassigned)		Active	Active	inactive	
C[C@@H]1C2CC(C[C@H]1NCc1cc(C3CCCCC3)cs1)C2(C)C (single isomer, unassigned)				inactive	
C[C@@H]1C2CC(C[C@H]1NCc1sccc1C1CCCCC1)C2(C)C (single isomer, unassigned)				inactive	
CCCc1ccsc1CN[C@@H]1CC2CC([C@H]1C)C2(C)C (single isomer, unassigned)		Active	Active	inactive	
NC12CC3CC(CC(C3)C1)C2 [AMANTADINE]	> 100000 nM				EC50 [5]: 1000 nM; EC50 [7]: > 100000 nM; EC50 [8]: > 100000 nM
C[C@@H]1C2CC(C[C@H]1NCc1ccsc1)C2(C)C (single isomer, unassigned)	28600 nM	Active	Active		
CCCc1csc(CN[C@@H]2CC3CC([C@H]2C)C3(C)C)c1 (single isomer, unassigned)		Active	Active	inactive	
C[C@@H]1C2CC(C[C@H]1NCc1ccco1)C2(C)C (single isomer, unassigned)				inactive	
Cc1n[nH]cc1CN[C@@H]1CC2CC([C@H]1C)C2(C)C (single isomer, unassigned)				inactive	
C[C@@H]1C2CC(C[C@H]1NCc1cc(C3CCCC3)cs1)C2(C)C (single isomer, unassigned)				inactive	
C=C(C)c1csc(CN[C@@H]2CC3CC([C@H]2C)C3(C)C)c1 (single isomer, unassigned)				inactive	
C[C@@H]1C2CC(C[C@H]1NCc1sccc1-c1ccsc1)C2(C)C (single isomer, unassigned)				inactive	
C[C@@H]1C2CC(C[C@H]1NCc1ccc(-c3ccc(Br)s3)s1)C2(C)C (single isomer, unassigned)				inactive	
CCc1csc(CN[C@@H]2CC3CC([C@H]2C)C3(C)C)c1 (single isomer, unassigned)				inactive	
C=Cc1csc(CN[C@@H]2CC3CC([C@H]2C)C3(C)C)c1 (single isomer, unassigned)		Active	Active	inactive	
Cc1csc(CN[C@@H]2CC3CC([C@H]2C)C3(C)C)c1 (single isomer, unassigned)	200 nM	Active	Active		
C[C@@H]1C2CC(C[C@H]1NCc1ccc(Cl)s1)C2(C)C (single isomer, unassigned)				inactive	
C[C@@H]1C2CC(C[C@H]1NCc1sccc1C1CCCC1)C2(C)C (single isomer, unassigned)	690 nM				
Cc1ccc(CN[C@@H]2CC3CC([C@H]2C)C3(C)C)s1 (single isomer, unassigned)		Active	Active	inactive	
C[C@@H]1C2CC(C[C@H]1NCc1cc(C3CC3)cs1)C2(C)C (single isomer, unassigned)	6680 nM	Active	Active		
